# Results reported in ChEMBL document CHEMBL5712089, “Targeting clinical epigenetic reprogramming for chemoprevention of metabolic and viral hepatocellular carcinoma” (Gut, 2021).
# Activity calls are given as the source filed them. No cut-off for these calls is given here.
# Legend:
# Mus musculus [1] = test: Reduction of liver fibrosis in DEN/CDAHFD-induced NASH C57BL/6 mouse model assessed as decrease in Tgf gene expression at 50 mg/kg, IP for 5 days a week by qRT-PCR analysis; assay type: functional, organism-based; conditions: time 5.0 day
# How it was run: (§1)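 DEN (35 mg/kg IP, day 15)/CDAHFD-fed male C57BL/6 mice were dosed IP 5 days/week from 12 weeks of age in 10% hydroxypropyl-β-cyclodextrin, or given vehicle. Livers were taken at 30 weeks and hepatic fibrotic and inflammatory gene expression was quantified by qRT-PCR, n=3 per group; means±SD, unpaired t-test.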
# Mus musculus [2] = test: Effect on c-Myc expression in DEN/CDAHFD-induced NASH C57BL/6 mouse model at 50 mg/kg, IP for 5 days a week by Western blot analysis; assay type: functional, organism-based; conditions: time 5.0 day
# How it was run: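 Liver lysates from control/PBS, vehicle and treated DEN/CDAHFD mice (n=3 each; 30 weeks; IP 5 days/week in 10% hydroxypropyl-β-cyclodextrin) were probed by western blot for c-Myc. Blots from six animals were quantified by densitometry and compared by unpaired t-test.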
# Mus musculus [3] = test: Reduction of liver fibrosis in DEN/CDAHFD-induced NASH C57BL/6 mouse model assessed as decrease in Acta2 gene expression at 50 mg/kg, IP for 5 days a week by qRT-PCR analysis; assay type: functional, organism-based; conditions: time 5.0 day; how it was run: as §1
# Mus musculus [4] = test: Reduction of liver fibrosis in DEN/CDAHFD-induced NASH C57BL/6 mouse model assessed as decrease in collagen proportional area at 50 mg/kg, IP for 5 days a week; assay type: functional, organism-based; conditions: time 5.0 day
# How it was run: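 Fibrosis was scored as collagen proportional area by quantitative digital analysis of whole-scanned Sirius red-stained liver sections. Sections came from DEN/CDAHFD male C57BL/6 mice harvested at 30 weeks after IP dosing 5 days/week from week 12 (cyclodextrin vehicle), n=3 per group; means±SD.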
# Mus musculus [5] = test: Decrease in EPCAM gene expression in DEN/CDAHFD-induced NASH C57BL/6 mouse model at 50 mg/kg, IP for 5 days a week by CHIP-qPCR assay; assay type: functional, organism-based; conditions: time 5.0 day
# How it was run: (§2)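 ChIP-qPCR on livers of control, DEN/CDAHFD and treated DEN/CDAHFD mice (IP 5 days/week from week 12, harvest at 30 weeks) measured BRD4 recruitment to promoter-enhancer regions of the named genes, using BRD4 antibody against an IgG control. Groups were compared by Mann-Whitney U test.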
# Mus musculus [6] = test: Reduction of liver inflammation in DEN/CDAHFD-induced NASH C57BL/6 mouse model assessed as decrease in Ccl2 gene expression at 50 mg/kg, IP for 5 days a week by qRT-PCR analysis; assay type: functional, organism-based; conditions: time 5.0 day; how it was run: as §1
# Mus musculus [7] = test: Antitumor activity in DEN/CDAHFD-induced NASH C57BL/6 mouse model assessed as decrease in number of tumor at 50 mg/kg, IP for 5 days a week; assay type: functional, organism-based; conditions: time 5.0 day
# How it was run: (§3)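 Male C57BL/6 mice, single IP diethylnitrosamine 35 mg/kg on day 15. From 6 weeks of age fed CDAHFD (60 kcal% fat, 0.1% methionine). From 12 weeks, randomised to IP dosing 5 days/week, drug in 10% (2-hydroxypropyl)-β-cyclodextrin or vehicle alone. Livers harvested at 30 weeks; body weight, liver weight and tumour nodule counts recorded (n=8 per group), with H&E and Sirius red sections; means±SEM, unpaired t-test.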
# Mus musculus [8] = test: Reduction of liver inflammation in DEN/CDAHFD-induced NASH C57BL/6 mouse model assessed as decrease in TNFa gene expression at 50 mg/kg, IP for 5 days a week by qRT-PCR analysis; assay type: functional, organism-based; conditions: time 5.0 day; how it was run: as §1
# Mus musculus [9] = test: Decrease in NFkappaB2 gene expression in DEN/CDAHFD-induced NASH C57BL/6 mouse model at 50 mg/kg, IP for 5 days a week by CHIP-qPCR assay; assay type: functional, organism-based; conditions: time 5.0 day; how it was run: as §2
# Mus musculus [10] = test: Effect on body weight in DEN/CDAHFD-induced NASH C57BL/6 mouse model at 50 mg/kg, IP for 5 days a week; assay type: functional, organism-based; conditions: time 5.0 day; how it was run: as §3
# Mus musculus [11] = test: Reduction of liver weight in DEN/CDAHFD-induced NASH C57BL/6 mouse model at 50 mg/kg, IP for 5 days a week; assay type: functional, organism-based; conditions: time 5.0 day; how it was run: as §3
# Mus musculus [12] = test: Decrease in SOX9 gene expression in DEN/CDAHFD-induced NASH C57BL/6 mouse model at 50 mg/kg, IP for 5 days a week by CHIP-qPCR assay; assay type: functional, organism-based; conditions: time 5.0 day; how it was run: as §2
# Mus musculus [13] = test: Antitumor activity in DEN/CDAHFD-induced NASH C57BL/6 mouse model assessed as decrease in tumor nodules at 50 mg/kg, IP for 5 days a week by hematoxylin and eosin staining based microscopic analysis; assay type: functional, organism-based; conditions: time 5.0 day; how it was run: as §3
# Mus musculus [14] = test: Reduction of liver fibrosis in DEN/CDAHFD-induced NASH C57BL/6 mouse model assessed as decrease in Col1A gene expression at 50 mg/kg, IP for 5 days a week by qRT-PCR analysis; assay type: functional, organism-based; conditions: time 5.0 day; how it was run: as §1
# Mus musculus [15] = test: Decrease in KRT7 gene expression in DEN/CDAHFD-induced NASH C57BL/6 mouse model at 50 mg/kg, IP for 5 days a week by CHIP-qPCR assay; assay type: functional, organism-based; conditions: time 5.0 day; how it was run: as §2
# Mus musculus [16] = test: Antitumor activity in DEN/CDAHFD-induced NASH C57BL/6 mouse model assessed as decrease in tumor nodules at 50 mg/kg, IP for 5 days a week by sirus red staining based microscopic analysis; assay type: functional, organism-based; conditions: time 5.0 day; how it was run: as §3
# Huh-7.5.1 [17] = test: Inhibition of Histone acetyltransferase in human Huh7.5.1 cells infected with hepatitis C virus assessed as effect on viral load; assay type: cell-based
# Huh-7.5.1 [18] = test: Inhibition of Histone acetyltransferase in human Huh7.5.1 cells assessed as hepatitis C virus-induced NFkappaB mRNA level measured after 72 hrs; assay type: cell-based
# How it was run: (§4)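 Huh7.5.1 cells differentiated with dimethyl sulfoxide, then infected with HCV until they expressed the poor-prognosis status of the prognostic liver signature. Infected cells were then incubated with chromatin modifier/reader inhibitors. Concentrations were chosen as non-toxic from MTT viability tests on non-infected differentiated cells at 72 h (n=3, viability relative to untreated cells).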
# Huh-7.5.1 [19] = test: Inhibition of Histone acetyltransferase in human Huh7.5.1 cells assessed as hepatitis C virus-induced EGF mRNA level measured after 72 hrs; assay type: cell-based; how it was run: as §4
SMILES,inhibition (Mus musculus [1]),Activity (Mus musculus [2]),inhibition (Mus musculus [3]),inhibition (Mus musculus [4]),inhibition (Mus musculus [5]),inhibition (Mus musculus [6]),inhibition (Mus musculus [7]),inhibition (Mus musculus [8]),inhibition (Mus musculus [9]),Activity (Mus musculus [10]),inhibition (Mus musculus [11]),inhibition (Mus musculus [12]),inhibition (Mus musculus [13]),inhibition (Mus musculus [14]),inhibition (Mus musculus [15]),inhibition (Mus musculus [16]),inhibition (Huh-7.5.1 [17]),inhibition (Huh-7.5.1 [18]),inhibition (Huh-7.5.1 [19])
Cc1sc2c(c1C)C(c1ccc(Cl)cc1)=N[C@@H](CC(=O)OC(C)(C)C)c1nnc(C)n1-2,Active,inactive,Active,Active,Active,Active,Active,Active,Active,inactive,Active,Active,Active,Active,Active,Active,–,–,–
CC1=NN(c2ccc(C(=O)O)cc2)C(=O)/C1=C\c1ccc(-c2cc(C)c(C)cc2[N+](=O)[O-])o1,–,–,–,–,–,–,–,–,–,–,–,–,–,–,–,–,inactive,–,–
COc1cc(/C=C/c2cc(/C=C/c3ccc(O)c(OC)c3)n(-c3ccc(C(=O)O)cc3)n2)ccc1O,–,–,–,–,–,–,–,–,–,–,–,–,–,–,–,–,inactive,Active,Active
